The text below walks through data of ChEMBL document CHEMBL3046951, “Volatile constituents from the leaves of Callicarpa japonica Thunb. and their antibacterial activities” (2004).

Structures are written as SMILES.

What all share (type): functional
In assay [1] the test system is Listeria monocytogenes. Kind of assay: Antimicrobial activity against Listeria monocytogenes ATCC 19111 assessed as growth inhibition rate at 9.84 mg/l after 72 hr by spectrophotometry. To be noted: ATCC 19111, 72 h, read-out: GI. In outline: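 Pure volatile compounds (>95% purity) tested on Listeria monocytogenes ATCC 19111 in tryptic soy broth at 30 °C. Inoculum: 24 h culture subcultured (0.1 mL into 9.9 mL broth) and grown 18 h. Growth followed by Bioscreen C optical density every 24 h for 72 h against a 10% Tween 80 control.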

For assay [2], the system named is Staphylococcus aureus. Kind of assay: Antimicrobial activity against Staphylococcus aureus ATCC 25923 assessed as growth inhibition rate at 9.84 mg/l after 72 hr by spectrophotometry. To be noted: ATCC 25923, 72 h, read-out: GI.
For assay [3], the system named is Vibrio parahaemolyticus. The assay can be described thus: Antimicrobial activity against Vibrio parahaemolyticus ATCC 33844 assessed as growth inhibition rate at 9.84 mg/l after 72 hr by spectrophotometry. The following applies: ATCC 33844, 72 h, read-out: GI.
Assay [4] deals with Escherichia coli. The assay can be described thus: Antimicrobial activity against Escherichia coli O157:H7 ATCC 43894 assessed as growth inhibition rate at 9.84 mg/l after 72 hr by spectrophotometry. To be noted: O157:H7 ATCC 43894, 72 h, read-out: GI. In outline:
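Authentic volatiles (>95% purity; 2,4-heptadienal 90%) tested against 18 h subcultures. Growth media: E. coli O157:H7 and S. aureus in tryptic soy broth at 37 °C; L. monocytogenes in tryptic soy broth at 30 °C; V. parahaemolyticus in tryptic soy broth + 3% NaCl at 37 °C; S. typhimurium in nutrient broth at 30 °C. Bioscreen C OD every 24 h for 72 h versus 10% Tween 80 control.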

For assay [5], the system named is Salmonella typhimurium. The assay can be described thus: Antimicrobial activity against Salmonella enterica subsp. enterica serovar Typhimurium ATCC 14028 assessed as growth inhibition rate at 9.84 mg/l after 72 hr by spectrophotometry. To be noted: ATCC 14028, 72 h, read-out: GI.
The subject of assay [6] is Bacillus cereus. The assay can be described thus: Antimicrobial activity against Bacillus cereus ATCC 11778 assessed as growth inhibition rate at 9.84 mg/l after 72 hr by spectrophotometry. The following applies: ATCC 11778, 72 h, read-out: GI. In outline:
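Pure volatile compounds (>95% purity) from the leaf extract were tested against B. cereus grown at 30 °C in nutrient broth from an 18 h subculture. Optical density was read in a Bioscreen C every 24 h over 72 h, and activity was compared with a 10% Tween 80 control.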

Consider `CCCCCCO` [1-HEXANOL], for which the inhibition of growth at 9.84 µg/mL in assay [1] was 4.2%; in assay [2] it was 6.9%; in assay [3], 27.1%; in assay [4], 16.9%; in assay [5], 23.3%; in assay [6], 3.6%.
